In brackets after ≈: the same amount, converted by molar mass. Activity calls are given as the source filed them. The calls are words filed in the database; no cut-off is given here.
Key:
Candida albicans [1] = experiment: Antifungal activity against drug sensitive Candida albicans SC5314 assessed as inhibition of fungal growth incubated for 24 hrs by CLSI protocol based microdilution method; assay type: functional
Summary of the method: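 Broth microdilution of log-phase C. albicans at 1×10^5 CFU/mL in Sabouraud liquid medium (SDB). Compounds serially diluted 5-fold to final 200-0.064 µg/mL, DMSO below 0.1%. Triplicate wells, 200 µL final volume, with growth, blank and fluconazole controls. Incubated 24 h at 30 °C, OD read at 630 nm; experiment repeated three times.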

Candida albicans [2] = experiment: Antifungal activity against drug resistant Candida albicans SC5314-FR assessed as inhibition of fungal growth incubated for 24 hrs by CLSI protocol based microdilution method; assay type: functional
Summary of the method: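 Fluconazole-resistant strain derived from SC5314 by fluconazole exposure. Log-phase cells at 1×10^5 CFU/mL in SDB. Drug fivefold serial dilutions, 200–0.064 µg/mL final, DMSO <0.1%, triplicate wells, 200 µL. Incubated 30 °C for 24 h and read at OD630. Growth, blank and fluconazole controls included. Run three times.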

Candida albicans [3] = experiment: Antifungal activity against Candida albicans SC5314 assessed as inhibition of fungal growth measured up to 48 hrs by time-killing curve analysis; assay type: functional, organism-based
Summary of the method: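 Log-phase cells at 1×10^5 CFU/mL in SDB, 10 mL per group. Drug at 0.27, 0.53 or 1.06 µg/mL, plus fluconazole and untreated controls. Shaken 150 r/min at 30 °C. Samples taken at 0, 4, 8, 12, 24, 36 and 48 h and read at A630, triplicate wells. Absorbance plotted against time.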

Candida albicans [4] = experiment: Antifungal activity against Candida albicans assessed as inhibition of mycelia formation measured after 4 to 8 hrs by inverted microscopic analysis; assay type: functional, organism-based; settings: time 4-8 hrs
Summary of the method: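 Hyphae induced in SD + 10% FBS or in Spider medium, log-phase cells at 1×10^5 CFU/mL. Drug at 0.27, 0.53 or 1.06 µg/mL, with fluconazole and drug-free controls, 1 mL per well in 24-well plates, triplicate. […], and mycelium formation viewed and photographed by inverted microscope at 4 and 8 h.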

Cell membrane [5] = experiment: Induction of cell membrane permeability in Candida albicans assessed as increase in red fluorescence incubated for 16 to 24 hrs by PI staining based fluorescence microscopic analysis; assay type: subcellular; settings: time 16-24 hrs
Summary of the method: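 C. albicans at 1×10^5 CFU/mL in SDB grown with drug (0.27, 0.53, 1.06 µg/mL), fluconazole or no drug at 30 °C, 150 r/min, for 16-24 h. Cells washed and resuspended in PBS at 2×10^6 CFU/mL. Stained with propidium iodide (final 5 µg/mL) 30 min at room temperature in the dark, then washed. Imaged by fluorescence microscopy and fluorescence intensity measured.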

Candida albicans [6] = experiment: Antibiofilm activity in Candida albicans SC5314 assessed as decrease in number of mycelia measured after 24 hrs by inverted microscopic analysis; assay type: functional, organism-based
Summary of the method: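 Log-phase cells at 1×10^5 CFU/mL in RPMI1640 + 10% FBS allowed to adhere 90 min at 30 °C in 24-well plates. Excess medium removed, then 1 mL medium with or without drug (0.27, 0.53, 1.06 µg/mL; fluconazole group) added for 24 h at 30 °C. Crystal violet stain 30 min, PBS washes ×3, biofilm viewed by inverted microscope.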

Cell membrane [7] = experiment: Induction of cell membrane permeability in Candida albicans assessed as increase in fluorescence intensity by multifunctional enzymatic assay; assay type: subcellular
Candida albicans [8] = experiment: Induction of morphological changes in Candida albicans assessed as normal cell wall appearance incubated for 16 to 24 hrs by transmission electron microscopic analysis; assay type: functional, organism-based; settings: time 16-24 hrs
Summary of the method: (§1)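 Cells at 5×10^5 CFU/mL in SDB with drug (0.27, 0.53, 1.06 µg/mL), fluconazole or no drug. Shaken 150 r/min at 30 °C for 16–24 h, pelleted and PBS-washed. Fixed in 3% paraformaldehyde/2.5% glutaraldehyde at 4 °C, post-fixed in 1% OsO4, acetone-dehydrated and Epon-812 embedded. 60–90 nm sections stained with uranyl acetate and lead citrate, imaged by TEM.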

Candida albicans [9] = experiment: Induction of morphological changes in Candida albicans assessed as blurred spacing between cell wall and cell membrane incubated for 16 to 24 hrs by transmission electron microscopic analysis; assay type: functional, organism-based; settings: time 16-24 hrs; summary of the method: as §1
Candida albicans [10] = experiment: Induction of morphological changes in Candida albicans assessed as loose distribution of cytoplasm incubated for 16 to 24 hrs by transmission electron microscopic analysis; assay type: functional, organism-based; settings: time 16-24 hrs; summary of the method: as §1
Candida albicans [11] = experiment: Induction of morphological changes in Candida albicans assessed as absence of intracellular substance incubated for 16 to 24 hrs by transmission electron microscopic analysis; assay type: functional, organism-based; settings: time 16-24 hrs; summary of the method: as §1
16HBE14o- = experiment: Cytotoxicity against human 16HBE14o- cells assessed as reduction in cell viability 0.032 to 100 microg/ml incubated for 48 hrs by CCK8 assay; assay type: toxicity, cell-based; settings: dose 0.032-100 µg/ml
Summary of the method: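 16HBE cells seeded in RPMI1640 + 10% FBS + 1% antibiotics and attached 24 h at 37 °C. Medium replaced with drug in fivefold dilutions from 100 µg/mL, with fluconazole, growth and blank controls. Incubated 48 h, then CCK8 reagent added and plates incubated for viability read-out.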

Molecule `C=CCn1cc(COC(Cn2ccnc2)c2ccc(Cl)cc2Cl)nn1` (stereo unspecified) has an MIC50 (Candida albicans [1]) of 29.4 µg/mL (≈ 77.8 µM) and an MIC50 (Candida albicans [2]) of 77.9 µg/mL (≈ 206 µM).
Molecule `FC(F)(F)c1ccc(Cn2cc(COC(Cn3ccnc3)c3ccc(Cl)cc3Cl)nn2)cc1` (stereo unspecified) has an MIC50 (Candida albicans [1]) of 9.77 µg/mL (≈ 19.7 µM) and an MIC50 (Candida albicans [2]) of 15 µg/mL (≈ 30.1 µM).
With `O=[N+]([O-])c1ccc(Cn2cc(COC(Cn3ccnc3)c3ccc(Cl)cc3Cl)nn2)cc1` (stereo unspecified) the MIC50 (Candida albicans [1]) was 21.6 µg/mL (≈ 45.6 µM) and the MIC50 (Candida albicans [2]) was 72.4 µg/mL (≈ 153 µM).
For `COc1ccc(C(=O)Cn2cc(COC(Cn3ccnc3)c3ccc(Cl)cc3Cl)nn2)cc1OC` (stereo unspecified), the MIC50 (Candida albicans [1]) was 16.6 µg/mL (≈ 32.2 µM) and the MIC50 (Candida albicans [2]) was 58.6 µg/mL (≈ 113 µM).
For `ClCCn1cc(COC(Cn2ccnc2)c2ccc(Cl)cc2Cl)nn1` (stereo unspecified), the MIC50 (Candida albicans [1]) was 1.2 µg/mL (≈ 2.99 µM) and the MIC50 (Candida albicans [2]) was 14.1 µg/mL (≈ 35.3 µM).
Molecule `Fc1ccc(Cn2cc(COC(Cn3ccnc3)c3ccc(Cl)cc3Cl)nn2)cc1F` (stereo unspecified) has an MIC50 (Candida albicans [1]) of 11.4 µg/mL (≈ 24.7 µM) and an MIC50 (Candida albicans [2]) of 21.4 µg/mL (≈ 46 µM).
Work on `COC(=O)/C=C/c1ccc(Cn2cc(COC(Cn3ccnc3)c3ccc(Cl)cc3Cl)nn2)cc1` (stereo unspecified) yielded an MIC50 (Candida albicans [1]) of 16.5 µg/mL (≈ 32.2 µM) and an MIC50 (Candida albicans [2]) of 17.8 µg/mL (≈ 34.8 µM).
`O=C(Cn1cc(COC(Cn2ccnc2)c2ccc(Cl)cc2Cl)nn1)c1ccc(Br)cc1` (stereo unspecified) showed an MIC50 (Candida albicans [1]) of 0.51 µg/mL (≈ 0.953 µM) and an MIC50 (Candida albicans [2]) of 9.83 µg/mL (≈ 18.4 µM).
`Clc1ccc(C(Cn2ccnc2)OCc2cn(Cc3ccccc3)nn2)c(Cl)c1` (stereo unspecified) gave an MIC50 (Candida albicans [1]) of 6.63 µg/mL (≈ 15.5 µM) and an MIC50 (Candida albicans [2]) of 21.5 µg/mL (≈ 50.2 µM).
For `N#Cc1ccc(Cn2cc(COC(Cn3ccnc3)c3ccc(Cl)cc3Cl)nn2)cc1` (stereo unspecified), the MIC50 (Candida albicans [1]) was 26.1 µg/mL (≈ 57.6 µM) and the MIC50 (Candida albicans [2]) was 93.2 µg/mL (≈ 206 µM).
With `COC(=O)Cn1cc(COC(Cn2ccnc2)c2ccc(Cl)cc2Cl)nn1` (stereo unspecified) the MIC50 (Candida albicans [1]) was 1.62 µg/mL (≈ 3.95 µM) and the MIC50 (Candida albicans [2]) was over 200 µg/mL.
With `Clc1ccc(C(Cn2ccnc2)OCc2cn(Cc3ccc(Br)cc3)nn2)c(Cl)c1` (stereo unspecified) the MIC50 (Candida albicans [1]) was 1.33 µg/mL (≈ 2.62 µM) and the MIC50 (Candida albicans [2]) was 9.03 µg/mL (≈ 17.8 µM).
For `O=C(Cn1cc(COC(Cn2ccnc2)c2ccc(Cl)cc2Cl)nn1)c1ccccc1` (stereo unspecified), the MIC50 (Candida albicans [1]) was 1.61 µg/mL (≈ 3.53 µM) and the MIC50 (Candida albicans [2]) was 23.4 µg/mL (≈ 51.3 µM).
Molecule `O=C(Cn1cc(COC(Cn2ccnc2)c2ccc(Cl)cc2Cl)nn1)c1ccccc1Cl` (stereo unspecified) has an MIC50 (Candida albicans [1]) of 4.71 µg/mL (≈ 9.6 µM) and an MIC50 (Candida albicans [2]) of 24.1 µg/mL (≈ 49 µM).
`O=C(Cn1cc(COC(Cn2ccnc2)c2ccc(Cl)cc2Cl)nn1)c1ccc(F)cc1` (stereo unspecified) showed an MIC50 (Candida albicans [1]) of 1.17 µg/mL (≈ 2.47 µM) and an MIC50 (Candida albicans [2]) of 15.9 µg/mL (≈ 33.6 µM).
`Cc1ccc(C(=O)Cn2cc(COC(Cn3ccnc3)c3ccc(Cl)cc3Cl)nn2)cc1` (stereo unspecified) gave an MIC50 (Candida albicans [1]) of 3.34 µg/mL (≈ 7.1 µM) and an MIC50 (Candida albicans [2]) of 26.2 µg/mL (≈ 55.6 µM).
`Clc1ccc(C(Cn2ccnc2)OCc2cn(Cc3ccc4ccccc4c3)nn2)c(Cl)c1` (stereo unspecified) gave an MIC50 (Candida albicans [1]) of 1.57 µg/mL (≈ 3.28 µM) and an MIC50 (Candida albicans [2]) of 4.57 µg/mL (≈ 9.55 µM).
With `Clc1ccc(C(Cn2ccnc2)OCc2cn(C/C=C/c3ccccc3)nn2)c(Cl)c1` (stereo unspecified) the MIC50 (Candida albicans [1]) was 1.57 µg/mL (≈ 3.46 µM) and the MIC50 (Candida albicans [2]) was 11.5 µg/mL (≈ 25.2 µM).
With `O=C(Cn1cc(COC(Cn2ccnc2)c2ccc(Cl)cc2Cl)nn1)c1ccc(Cl)cc1Cl` (stereo unspecified) the MIC50 (Candida albicans [1]) was 8.72 µg/mL (≈ 16.6 µM) and the MIC50 (Candida albicans [2]) was 19.9 µg/mL (≈ 37.9 µM).
In the case of `OC(Cn1cncn1)(Cn1cncn1)c1ccc(F)cc1F` [FLUCONAZOLE], the MIC50 (Candida albicans [1]) is reported as 1.52 µg/mL (≈ 4.96 µM), the MIC50 (Candida albicans [2]) is reported as over 200 µg/mL and the Activity (Candida albicans [3]) is reported as “Active”. The Activity (Candida albicans [4]) was “Active”, the Activity (Cell membrane [5]) was “Active; Small Amount Of Red Fluorescence Observed” and the Activity (Candida albicans [6]) was “Active”. For the same molecule, the Activity (Cell membrane [7]) was “Active”, the Activity (Candida albicans [8]) was “Active” and the Activity (Candida albicans [9]) was “Active”. The Activity (Candida albicans [10]) was “Active”, the Activity (Candida albicans [11]) was “Active” and the Activity (16HBE14o-) was “Non-toxic”.
Molecule `Clc1ccc(Cn2cc(COC(Cn3ccnc3)c3ccc(Cl)cc3Cl)nn2)cc1` (stereo unspecified) has an MIC50 (Candida albicans [1]) of 1.78 µg/mL (≈ 3.85 µM) and an MIC50 (Candida albicans [2]) of 11 µg/mL (≈ 23.7 µM).
Molecule `CC(=O)Cn1cc(COC(Cn2ccnc2)c2ccc(Cl)cc2Cl)nn1` (stereo unspecified) has an MIC50 (Candida albicans [1]) of 90.8 µg/mL (≈ 230 µM) and an MIC50 (Candida albicans [2]) of over 200 µg/mL.
For `O=C(Cn1cc(COC(Cn2ccnc2)c2ccc(Cl)cc2Cl)nn1)c1ccc(F)cc1F` (stereo unspecified), the MIC50 (Candida albicans [1]) was 0.69 µg/mL (≈ 1.4 µM) and the MIC50 (Candida albicans [2]) was 19.3 µg/mL (≈ 39.2 µM).

Source: ChEMBL document CHEMBL6177924, “Synthesis and antifungal evaluation of new azole derivatives containing 1,2,3-triazole” (RSC Med Chem, 2025)
